Measurements taken from ChEMBL document CHEMBL4266051, “Diterpenoids from Euphorbia dulcis with Potassium Ion Channel Inhibitory Activity with Selective G Protein-Activated Inwardly Rectifying Ion Channel (GIRK) Blocking Effect” (J Nat Prod, 2018).

Columns and labels:
Type in all cases: cell-based
[1] = target: T1, Kir3.1/Kir3.4 (Homo sapiens) (UniProt P48549+P48544); assay: Inhibition of GIRK-1/4 channel (unknown origin) expressed in HEK293 cells at 10 uM by automated patch clamp method relative to control
Procedure, shortened: (§1)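 HEK-293 cells stably expressing GIRK1/4 (Kir3.1/3.4) K+ channels; whole-cell currents recorded by automated patch clamp. Compounds screened at 1 and 10 μM, two or three cells per condition. Current values corrected using the current measured in K+-free external solution as baseline. Inhibition expressed as % of GIRK current; mean ± SEM, n = 2–3.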

[2] = target: T1, Kir3.1/Kir3.4 (Homo sapiens); assay: Inhibition of GIRK-1/4 channel (unknown origin) expressed in HEK293 cells at 1 uM by automated patch clamp method relative to control; procedure, shortened: as §1
hERG (KCNH2) [3] = target: T2, hERG (KCNH2) (Homo sapiens, UniProt Q12809); assay: Inhibition of human ERG expressed in HEK293 cells at 1 uM by automated patch clamp method relative to control; conditions: HEK293 cells that express hERG
Procedure, shortened: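 Automated whole-cell patch clamp in HEK-293 cells stably transfected with hERG (Kv11.1) cDNA. Increasing concentrations (1 and 10 μM) applied, two cells each. Current amplitude inhibition expressed as %, means ± SEM. 10 μM amitriptyline used as reference blocker.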

[4] = target: T1, Kir3.1/Kir3.4 (Homo sapiens); assay: (§2) Inhibition of GIRK-1/4 channel (unknown origin) expressed in HEK293 cells by automated patch clamp method
Procedure, shortened: (§3)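 Whole-cell currents by automated patch clamp in HEK-293 cells stably expressing GIRK1/4 (Kir3.1/3.4). Screening at 1 and 10 μM on two or three cells. Concentration-response at four concentrations (0.3, 1, 3, 10 μM) on five or six cells, used for IC50. Currents corrected to the K+-free external solution as baseline. Means ± SEM.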

Kir3.1/Kir3.4 = target: T3, Kir3.1/Kir3.4 (Homo sapiens, UniProt P48544+P48549); assay: as §2; procedure, shortened: as §3
T3 sequence (P48549 whole entry): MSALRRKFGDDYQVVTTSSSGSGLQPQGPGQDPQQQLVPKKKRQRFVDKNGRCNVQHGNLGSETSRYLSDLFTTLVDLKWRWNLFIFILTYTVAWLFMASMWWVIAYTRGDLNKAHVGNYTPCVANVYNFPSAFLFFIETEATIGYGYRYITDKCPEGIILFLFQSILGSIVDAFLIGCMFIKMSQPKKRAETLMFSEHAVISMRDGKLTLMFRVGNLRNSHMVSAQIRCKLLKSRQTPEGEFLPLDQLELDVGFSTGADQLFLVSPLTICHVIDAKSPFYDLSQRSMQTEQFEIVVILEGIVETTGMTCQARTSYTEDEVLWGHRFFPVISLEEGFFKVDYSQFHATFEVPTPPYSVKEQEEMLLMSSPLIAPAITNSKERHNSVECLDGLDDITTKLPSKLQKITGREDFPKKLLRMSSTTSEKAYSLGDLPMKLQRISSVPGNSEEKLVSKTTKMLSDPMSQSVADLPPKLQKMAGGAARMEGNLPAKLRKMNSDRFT
T3 sequence (P48544 whole entry): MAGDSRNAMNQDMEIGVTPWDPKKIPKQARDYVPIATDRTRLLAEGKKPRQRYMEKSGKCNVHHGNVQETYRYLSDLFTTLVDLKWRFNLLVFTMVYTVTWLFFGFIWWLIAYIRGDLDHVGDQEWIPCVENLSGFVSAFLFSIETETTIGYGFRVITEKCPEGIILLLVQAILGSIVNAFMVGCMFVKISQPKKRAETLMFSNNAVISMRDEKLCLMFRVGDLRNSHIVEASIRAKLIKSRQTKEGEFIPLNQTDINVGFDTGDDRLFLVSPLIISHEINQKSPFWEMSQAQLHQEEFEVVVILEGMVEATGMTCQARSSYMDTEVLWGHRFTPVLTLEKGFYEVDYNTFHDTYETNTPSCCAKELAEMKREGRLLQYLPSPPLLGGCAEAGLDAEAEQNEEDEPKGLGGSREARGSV

hERG (KCNH2) [5] = target: T2, hERG (KCNH2); assay: Inhibition of human ERG expressed in HEK293 cells at 10 uM by automated patch clamp method relative to control; conditions: HEK293 cells that express hERG

T2 sequence (Q12809 whole entry): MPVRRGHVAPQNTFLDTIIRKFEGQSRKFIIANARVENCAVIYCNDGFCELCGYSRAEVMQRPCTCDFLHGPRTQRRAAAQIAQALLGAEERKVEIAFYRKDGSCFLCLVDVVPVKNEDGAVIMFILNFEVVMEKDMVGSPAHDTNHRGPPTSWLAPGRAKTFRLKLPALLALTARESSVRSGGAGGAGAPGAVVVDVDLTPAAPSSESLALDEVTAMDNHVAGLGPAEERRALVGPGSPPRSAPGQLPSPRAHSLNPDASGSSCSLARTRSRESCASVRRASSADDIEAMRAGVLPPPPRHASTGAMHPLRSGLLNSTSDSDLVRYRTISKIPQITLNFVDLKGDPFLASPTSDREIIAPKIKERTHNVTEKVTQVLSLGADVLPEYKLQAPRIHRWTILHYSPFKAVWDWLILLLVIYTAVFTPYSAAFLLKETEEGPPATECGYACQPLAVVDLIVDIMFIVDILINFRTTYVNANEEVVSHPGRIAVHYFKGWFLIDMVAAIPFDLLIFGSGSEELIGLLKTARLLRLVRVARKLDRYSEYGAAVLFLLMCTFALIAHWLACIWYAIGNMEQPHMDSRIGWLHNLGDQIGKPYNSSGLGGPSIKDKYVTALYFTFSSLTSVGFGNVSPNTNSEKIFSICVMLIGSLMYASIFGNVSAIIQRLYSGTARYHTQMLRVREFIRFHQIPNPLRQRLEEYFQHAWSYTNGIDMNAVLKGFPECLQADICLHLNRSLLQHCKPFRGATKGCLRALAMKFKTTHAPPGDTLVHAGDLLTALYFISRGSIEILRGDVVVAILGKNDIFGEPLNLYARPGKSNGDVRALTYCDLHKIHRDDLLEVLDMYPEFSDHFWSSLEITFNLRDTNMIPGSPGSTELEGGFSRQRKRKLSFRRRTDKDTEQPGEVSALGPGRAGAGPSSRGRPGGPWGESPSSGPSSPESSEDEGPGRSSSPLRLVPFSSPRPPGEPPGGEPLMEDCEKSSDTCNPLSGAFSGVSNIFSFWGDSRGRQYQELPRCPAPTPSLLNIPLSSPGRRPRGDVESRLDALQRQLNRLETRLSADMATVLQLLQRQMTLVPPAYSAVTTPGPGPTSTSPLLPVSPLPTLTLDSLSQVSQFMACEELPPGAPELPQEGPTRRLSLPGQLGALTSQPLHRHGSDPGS

Compound `C/C=C(\C)C(=O)O[C@H]1/C(C)=C/[C@H]2[C@@H](OC(=O)c3ccccc3)[C@@H](C)C[C@]2(O)[C@@H](OC(=O)/C(C)=C/C)[C@@H](C)/C=C/C(C)(C)[C@H](OC(C)=O)[C@H]1OC(C)=O` has an inhibition [1] of 35.7% and an inhibition [2] of 23.5%.

Work on `CC(=O)O[C@@H]1C[C@@H](OC(C)=O)C(C)(C)/C=C/[C@H](C)[C@H](OC(C)=O)[C@@]2(O)C[C@H](C)[C@H](OC(=O)c3ccccc3)[C@@H]2/C=C/1C` [EUPHORNIN] yielded an inhibition [1] of 78.7%, an inhibition at 1 µM (hERG (KCNH2) [3]) of 3.3% and an inhibition [2] of 31.1%. For the same compound, the inhibition [4] was “Dose-dependent effect”, the IC50 (Kir3.1/Kir3.4) was 2.63 µM and the inhibition at 10 µM (hERG (KCNH2) [5]) was 19%.

`CC(=O)O[C@@H]1[C@@H](OC(C)=O)C(C)(C)/C=C/[C@H](C)[C@H](OC(C)=O)[C@@]2(O)C[C@H](C)[C@H](OC(=O)c3ccccc3)[C@@H]2/C=C(\C)[C@@H]1OC(C)=O` gave an inhibition [1] of 83.4%, an inhibition at 1 µM (hERG (KCNH2) [3]) of 13.2% and an inhibition [2] of 33.8%. The inhibition [4] was “Dose-dependent effect”, the IC50 (Kir3.1/Kir3.4) was 1.69 µM and the inhibition at 10 µM (hERG (KCNH2) [5]) was 24%.

With `C/C=C(/C)C(=O)OCC1(C)[C@H]2[C@@H]3C=C(C)[C@@H](O)[C@]4(O)[C@@H](OC(=O)/C(C)=C\C)C(C)=C[C@]4(C3=O)[C@H](C)C[C@H]21` (stereo partly specified) the inhibition [1] was 80.4%, the inhibition at 1 µM (hERG (KCNH2) [3]) was 11.2% and the inhibition [2] was 43.9%. For the same compound, the inhibition [4] was “Dose-dependent effect”, the IC50 (Kir3.1/Kir3.4) was 1.45 µM and the inhibition at 10 µM (hERG (KCNH2) [5]) was 55.4%.

For `CCCNCC(O)COc1ccccc1C(=O)CCc1ccccc1` (stereo unspecified), the inhibition [2] was 60.6 to 94.2%.

For `CC(=O)O[C@@H]1[C@@H](OC(C)=O)C(C)(C)/C=C/[C@H](C)[C@H](OC(C)=O)[C@@]2(O)C[C@H](C)[C@H](OC(=O)c3ccccc3)[C@@H]2/C=C(\C)[C@@H]1O`, the inhibition [1] was 66.6% and the inhibition [2] was 16.8%.

Compound `C/C=C(\C)C(=O)O[C@H]1[C@@H](C)/C=C/C(C)(C)[C@H](OC(C)=O)[C@@H](OC(C)=O)[C@@H](O)/C(C)=C/[C@H]2[C@@H](OC(=O)c3ccccc3)[C@@H](C)C[C@@]21O` has an inhibition [1] of 60.8% and an inhibition [2] of 15.3%.

`C/C=C(/C)C(=O)OCC1(C)[C@H]2[C@@H]3C=C(COC(C)=O)[C@@H](O)[C@]4(O)[C@@H](OC(=O)/C(C)=C\C)C(C)=C[C@]4(C3=O)[C@H](C)C[C@H]21` (stereo partly specified) gave an inhibition [1] of 45.1% and an inhibition [2] of 16.4%.

Compound `C/C=C(\C)C(=O)O[C@@H]1C[C@@H](OC(C)=O)C(C)(C)/C=C/[C@H](C)[C@H](OC(C)=O)[C@@]2(O)C[C@H](C)[C@H](OC(=O)c3ccccc3)[C@@H]2/C=C/1C` has an inhibition [1] of 88.7%, an inhibition at 1 µM (hERG (KCNH2) [3]) of 10.8% and an inhibition [2] of 35.5%. The inhibition [4] was “Dose-dependent effect”, the IC50 (Kir3.1/Kir3.4) was 1.31 µM and the inhibition at 10 µM (hERG (KCNH2) [5]) was 24.9%.

Work on `CC(=O)OCC(=O)O[C@@H]1[C@H]2[C@@H](OC(=O)c3ccccc3)[C@@H](C)C[C@]2(O)[C@@H](OC(C)=O)[C@]2(C)C[C@@]1(OC(C)=O)C[C@H]1C(=O)C(C)(C)C[C@@H]12` yielded an inhibition [1] of 28.6% and an inhibition [2] of 17.7%.

In the case of `CC(=O)O[C@H]1/C(C)=C/[C@H]2[C@@H](OC(=O)c3ccccc3)[C@@H](C)C[C@]2(O)[C@@H](OC(C)=O)[C@@H](C)/C=C/C(C)(C)[C@H](O)[C@H]1O`, the inhibition [1] is reported as 23.5% and the inhibition [2] is reported as 11.2%.

With `CC(=O)O[C@H]1[C@@H](C)/C=C/C(C)(C)[C@H](O)[C@@H](O)[C@@H](O)/C(C)=C/[C@H]2[C@@H](OC(=O)c3ccccc3)[C@@H](C)C[C@@]21O` the inhibition [1] was 25.7% and the inhibition [2] was 15.7%.

`C=C1CC[C@@H](OC(=O)/C=C/c2ccccc2)C(C)(C)/C=C/[C@H](C)C(=O)[C@@]2(O)C[C@H](C)[C@H](OC(=O)/C=C/c3ccccc3)[C@@H]2[C@H]1OC(C)=O` gave an inhibition [1] of 23.7% and an inhibition [2] of 22.2%.

In the case of `C/C=C(\C)C(=O)O[C@H]1/C(C)=C/[C@H]2[C@@H](OC(=O)c3ccccc3)[C@@H](C)C[C@]2(O)[C@@H](OC(C)=O)[C@@H](C)/C=C/C(C)(C)[C@H](OC(C)=O)[C@H]1OC(C)=O`, the inhibition [1] is reported as 85%, the inhibition at 1 µM (hERG (KCNH2) [3]) is reported as 6.5% and the inhibition [2] is reported as 38.5%. The inhibition [4] was “Dose-dependent effect”, the IC50 (Kir3.1/Kir3.4) was 1.6 µM and the inhibition at 10 µM (hERG (KCNH2) [5]) was 24.4%.

`C/C=C(/C)C(=O)O[C@H]1C(C)=C[C@@]23C(=O)[C@@H](C=C(C)[C@@H](O)[C@]12O)[C@H]1[C@@H](C[C@H]3C)C1(C)C` was tested, and the inhibition [1] was 52.3%, the inhibition at 1 µM (hERG (KCNH2) [3]) was 1.8% and the inhibition [2] was 23.8%. The inhibition [4] was “Dose-dependent effect”, the IC50 (Kir3.1/Kir3.4) was 12.1 µM and the inhibition at 10 µM (hERG (KCNH2) [5]) was 7.9%.

Work on `CC(=O)O[C@@H]1[C@@H](O)[C@@H](OC(C)=O)/C(C)=C/[C@H]2[C@@H](OC(=O)c3ccccc3)[C@@H](C)C[C@]2(O)[C@@H](OC(C)=O)[C@@H](C)/C=C/C1(C)C` yielded an inhibition [1] of 26.8% and an inhibition [2] of 16%.

For `CC(=O)O[C@@H]1[C@@H](OC(C)=O)C(C)(C)/C=C/[C@H](C)[C@H](O)[C@@]2(OC(C)=O)C[C@H](C)[C@H](OC(=O)c3ccccc3)[C@@H]2/C=C(\C)[C@@H]1OC(C)=O`, the inhibition [1] was 66%, the inhibition at 1 µM (hERG (KCNH2) [3]) was 11.2% and the inhibition [2] was 27.2%. For the same compound, the inhibition [4] was “Dose-dependent effect”, the IC50 (Kir3.1/Kir3.4) was 3.4 µM and the inhibition at 10 µM (hERG (KCNH2) [5]) was 22.7%.
